A short description of test [1]: Cytotoxicity against human BC clls. The format is functional, cell-based. Summed up: (§1)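 Human breast cancer (BC) and small cell lung cancer (NCI-H187) lines; colorimetric assay per Skehan; IC50 read-out; ellipticine as reference.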
The subject of test [2] is Human alphaherpesvirus 1. Kind of test: Antiviral activity against HSV1. The format is functional, organism-based. The method, boiled down: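 Herpes simplex type 1 antiviral test by colorimetric method per Skehan; IC50 read-out; acyclovir as reference.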
Test [3] concerns Mycobacterium tuberculosis. Kind of test: Antimicrobial activity against Mycobacterium tuberculosis H37Ra by microplate alamar blue assay. In kind it is functional. Summed up: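 M. tuberculosis H37Ra in microplate Alamar Blue assay; MIC read-out; isoniazid and kanamycin sulfate as reference drugs.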
Test [4] deals with NCI-H187. Kind of test: Cytotoxicity against human NCI-H187 cells. The format is functional, cell-based. Summed up:
as §1

In test [5] the test system is Plasmodium falciparum. Kind of test: Antimicrobial activity against Plasmodium falciparum. The format is functional, organism-based. The method, boiled down: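 P. falciparum K1 (multidrug-resistant) kept in culture per Trager–Jensen; microculture radioisotope test; growth read as [3H]-hypoxanthine uptake; IC50 = concentration giving 50% fewer parasites; artemisinin as reference standard.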

Test [6] concerns Plasmodium falciparum. Kind of test: Antimalarial activity against Plasmodium falciparum K1 by [3H]hypoxanthine uptake. The format is functional, organism-based. The method, boiled down:
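Multidrug-resistant K1 parasites cultured per Trager–Jensen. In vitro microculture radioisotope test, with parasite growth read as [3H]-hypoxanthine uptake. IC50 is the concentration giving 50% reduction in parasite growth. Artemisinin run as standard.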

In brackets after ≈: the same amount, converted by molar mass.

In test [1], `Cc1c2ccncc2c(C)c2c1[nH]c1ccccc12` [ELLIPTECINE] registered a 50% inhibitory concentration (IC50) of 0.32 µg/mL (≈ 1.3 µM).
In test [2], `Nc1nc2c(ncn2COCCO)c(=O)[nH]1` [ACYCLOVIR] registered an IC50 of 1.1 µg/mL (≈ 4.88 µM).
In the case of `OCCCCCCCCCCCCCC#CC#CCCCCc1ccco1`, in test [3], the MIC was 6.25 µg/mL (≈ 16.9 µM). Inhibition in test [4] was half-maximal at 12.4 µg/mL (≈ 33.5 µM) (IC50).
On to `COC(=O)CCCC#CCCCCCCCCCCCCCc1ccco1`, for which the lowest concentration to inhibit growth in test [3] (MIC) was 3.1 µg/mL (≈ 8.28 µM).
In test [3], `NC[C@H]1O[C@H](O[C@H]2[C@H](O)[C@@H](O[C@H]3O[C@H](CO)[C@@H](O)[C@H](N)[C@H]3O)[C@H](N)C[C@@H]2N)[C@H](O)[C@@H](O)[C@@H]1O.O=S(=O)(O)O` [KANAMYCIN SULFATE] came in with an MIC of 2 µg/mL. This MIC is about 1.6-fold lower than that of the molecule before.
In the case of `COC(=O)CCCC#CC#CCCCCCCCCCCCc1ccco1`, in test [5], the 50% inhibitory concentration (IC50) came out at 3.7 µg/mL (≈ 9.99 µM).
`O=C(O)CCCC#CC#CCCCCCCCCCCCc1ccco1`: the figures for the IC50 in test [2] and in test [5] were 47 µg/mL (≈ 132 µM) and 50 µg/mL (≈ 140 µM), respectively.
The molecule `NNC(=O)c1ccncc1` [ISONIAZID] displayed an MIC in test [3] of 0.04 µg/mL (≈ 0.292 µM).
As to `O=C(O)CCCC#CCCCCCCCCCCCCCc1ccco1`, half-maximal inhibition in test [2] (IC50) required 19.4 µg/mL (≈ 53.8 µM).
For `C[C@@H]1CC[C@H]2[C@@H](C)C(=O)O[C@@H]3O[C@@]4(C)CC[C@@H]1[C@]32OO4` [ARTEMISININ], half-maximal inhibition in test [6] (IC50) required 0.001 µg/mL (≈ 0.00354 µM).

What is called IC50 is the concentration at which inhibition is half-maximal. Low readings indicate inhibition by little substance, high ones a need for much substance. For orientation: MIC means the least concentration at which growth counts as inhibited. Read a high MIC as a less susceptible organism.

For the origin of these results see ChEMBL document CHEMBL1157224, “2-substituted furans from the roots of Polyalthia evecta” (J Nat Prod, 2006).
